From PubChem BioAssay
Sampled rows, rich in hits. Any-hit rate of the full collection: about 1.8%.
NR2E3 ag-1: inhibitors of NR2E3-RetCOR corepressor binding, primary screen, NR2E3 agonist project, biochemical, TR-FRET, GST-NR2E3, biotin-RetCOR. inhibition of corepressor binding, % at 4.78 µM. 320,000 compounds, 0.12% hits. Photoreceptor-specific nuclear receptor (Homo sapiens), Q9Y5X4. 1536-well. AID 2300, 2010;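 active means percent inhibition above the cutoff of mean plus 3 SD of all tested compounds, set per screening campaign, cut at about 20% in these data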
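Assay system: NR2E3–RetCOR corepressor complex. Quantity: 1.35 nM GST-NR2E3. Buffer or medium: pH 7.5 Tris-based buffer. Reagent: biotinylated RetCOR corepressor at 7 nM final. Schedule: 5 h at 4 °C. Detection: TR-FRET, emission read at 617 and 671 nm. Replicates: one well per compound, singlicate testing.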
GalR3 antag: GalR3 antagonists in HEK293 cells, primary screen, cell-based, fluorescence readout; HEK293 GalR3-CNG cAMP membrane potential fluorescence; galR3 body fused to GalR1 C-terminus; inhibition, % at 3 µM; 360,000 compounds, 0.44% hits;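 active means inhibition above the screen-wide average plus 3 SD, cut at about 13% in these data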;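 further: forskolin and galanin both at EC90 stimulate the cells; cAMP rise reported by CNG channel membrane potential dye signal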
Target sequence (O60755 1-299 limits assumed): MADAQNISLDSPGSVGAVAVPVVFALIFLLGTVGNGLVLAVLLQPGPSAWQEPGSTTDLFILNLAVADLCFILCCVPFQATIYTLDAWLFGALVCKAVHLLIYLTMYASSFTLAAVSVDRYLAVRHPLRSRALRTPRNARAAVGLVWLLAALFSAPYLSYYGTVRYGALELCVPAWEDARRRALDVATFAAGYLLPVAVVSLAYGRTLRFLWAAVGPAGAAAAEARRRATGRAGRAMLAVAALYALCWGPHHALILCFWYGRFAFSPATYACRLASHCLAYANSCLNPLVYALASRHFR
Jurkat NFkB inh: inhibitors of induced NF-kB luciferase reporter, primary screen, TCR NF-kB activation inhibitor project, cell-based, luminescence, uHTS. Jurkat, PMA/ionomycin-induced NF-kB luciferase reporter. inhibition, % at 4 µM. 330,000 compounds, 0.53% hits; in the data active means inhibition above about 50%
697 NFkB inh: inhibitors of PMA/ionomycin-induced NF-kB reporter, 697 cells, primary screen, B-cell NF-kB inhibitor project, cell-based, luminescence, uHTS; 697 B-cell NF-kB luciferase reporter, 16 h; inhibition, % at 4 µM; 330,000 compounds, 0.33% hits; in the data active means inhibition above about 35%
NR2E3 ag-2: NR2E3 agonists in two-hybrid cells, primary screen, cell-based, luminescence, CHO-S, Gal4-NCOR/VP16-NR2E3. Photoreceptor-specific nuclear receptor (Homo sapiens), Q9Y5X4. luciferase. inhibition of corepressor binding, % at 3.98 µM. 360,000 compounds, 0.35% hits. AID 602229, 2012;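 active means inhibition above the mean of all tested compounds plus 3 SD, cut at about 70% in these data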;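 further: higher means lower luciferase signal from less NR2E3 corepressor binding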
Gli-Sufu block: Gli-Sufu pathway antagonists, primary screen, luciferase luminescence, Sufu-KO-LIGHT cells, uHTS. inhibition, % at 5 µM. 340,000 compounds, 0.74% hits. Sufu-KO-LIGHT fibroblasts, Gli luciferase reporter luminescence;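 active means inhibition above about 55%, limit read from the data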
NR2E3 ag confirm: NR2E3 agonists, confirmation, biochemical, TR-FRET. AID 2379, 2010. 360 compounds, 39% hits. shares compounds with NR2E3 ag-1. cell-free NR2E3 corepressor release, 5 h. activation (reported as inhibition), % at 3.98 µM; in the data active means activation above about 20%
PPARg-NCOR2 ctr: agonists of PPARg-NCOR2 corepressor interaction, counter-screen for NR2E3 agonist project, biochemical, TR-FRET. shares compounds with NR2E3 ag-1. TR-FRET PPARg-NCOR2 coregulator interaction. inhibition, % at 3.98 µM. 360 compounds, 45% hits; in the data active means inhibition above about 20%
Hits are given with their value; . = inactive; / = not tested or not shown.

SMILES	NR2E3 ag-1	GalR3 antag	Jurkat NFkB inh	697 NFkB inh	NR2E3 ag-2	Gli-Sufu block	NR2E3 ag confirm	PPARg-NCOR2 ctr
O=C(O)c1cc(-c2cccs2)nc2ccc(Br)cc12	41	.	.	.	.	/	41	53
CN(C)c1ccc(/C=C2\CCC/C(=C\c3ccccc3)C2=O)cc1	.	.	/	/	.	.	/	/
CCC(Sc1nc2ccccc2[nH]1)C(=O)Nc1cc(C)on1 (configuration not stated)	.	.	.	.	.	.	/	/
CCCCNc1cccc2c1S(=O)(=O)N[C@H](Cc1ccccc1)CO2	/	.	/	/	/	/	/	/
C=CC[C@]1(c2ccccc2)C(=O)N2C[C@H]3CON(C)[C@H]3C[C@H]2c2ccccc21	/	.	/	/	/	/	/	/
CCOC(=O)c1cnc(-n2nc(C)cc2C)nc1NC	.	.	.	.	.	.	/	/
O=c1c2oc3ccccc3c2[nH]c(=S)n1-c1ccc(F)cc1	44	.	.	.	.	.	32	24
COc1cc(N/C(=C\C(=O)c2ccccc2)c2ccccc2)ccc1Cl	/	.	/	/	/	/	/	/
O=C(C1=C(O)C(=O)N(CCCN2CCOCC2)C1c1ccc(Cl)cc1)c1cc2ccccc2o1 (configuration not stated)	30	.	.	.	/	.	28	21
Cc1ccc(S(=O)(=O)/N=C2\C=C(Nc3cccc(C(=O)O)c3)C(=O)c3ccccc32)cc1	.	.	.	.	.	.	/	/
COC(=O)c1c(Cl)c2n3ccccc3c(C)c(-c3ccccc3)c-2c1C(=O)OC	61	.	.	.	.	.	69	70
Cc1ccc(-n2c(=S)[nH]c3c(oc4ccccc43)c2=O)cc1C	43	.	.	.	.	.	35	33
O=C(CSc1nc2ccc(Cl)cc2[nH]1)Nc1ccc2c(c1)CCC2	32	.	.	.	.	.	.	.
O=C(OCc1nc2ccsc2c(=O)[nH]1)c1cccc(S(=O)(=O)N2CCOCC2)c1	.	.	.	.	.	.	/	/
CCOC(=O)C1CCN(C(=O)COC(=O)CSc2ccc(C(N)=O)cc2[N+](=O)[O-])CC1	.	.	.	.	.	.	/	/
O=C(CCc1c[nH]c2ccccc12)Nc1ccc(Oc2cccnc2)cc1	/	.	/	/	/	/	/	/
O=C(c1ccccc1F)N1CCN(c2ccc([N+](=O)[O-])c(NCc3cccnc3)c2)CC1	.	.	.	.	.	.	/	/
Cn1nc(C(C)(C)C)cc1C(=O)NCC1CCN(C(=O)C(=O)c2cc3ccccc3o2)CC1	/	.	/	/	/	/	/	/
CCOC(=O)c1c(C)c(C(=O)Nc2ccc3c(c2)OCO3)c(C)n1C	.	.	.	.	.	.	/	/
CCC(Sc1nc(-c2ccccc2)c(C#N)c(=O)[nH]1)C(=O)Nc1cc(C)on1 (configuration not stated)	27	.	.	.	.	.	20	42
COC(=O)c1cc2c(-c3ccccc3)c(C)c3ccccn3c-2c1C(=O)OC	28	.	.	.	.	.	30	29
Cc1ccc(C(=O)C2=C(O)C(=O)N(Cc3ccccc3)C2c2cccnc2)o1 (configuration not stated)	40	/	.	.	.	.	.	.
O=C(O)c1ccc2c(c1)C1C=CCC1C(c1ccncc1)N2 (configuration not stated)	23	.	.	.	.	.	.	.
CCOC(=O)C1Nc2ccc(C(=O)O)cc2C2C=CCC12 (configuration not stated)	30	.	.	.	.	.	.	.
O=C(C1=C(O)C(=O)N(CC2CCCO2)C1c1ccccc1F)c1ccco1 (configuration not stated)	36	.	.	.	.	.	.	.
SMILES	NR2E3 ag-1	GalR3 antag	Jurkat NFkB inh	697 NFkB inh	NR2E3 ag-2	Gli-Sufu block	NR2E3 ag confirm	PPARg-NCOR2 ctr
S=C(c1ccc(-c2ccccc2Cl)o1)N1CCCCC1	.	.	.	.	.	.	/	/
COC(=O)[C@]12C[C@H](CC(=O)N3CCSCC3)C(=O)N(Cc3ccc4c(c3)OCO4)C1=C[C@H](C(C)(C)C)O[C@@H]2C	/	.	/	/	/	/	/	/
Cc1c(F)cccc1NC(=O)CCCCCC1NC(=O)NC1C (configuration not stated)	97	.	.	.	.	.	89	92
CS(=O)(=O)N1N=C(c2ccc(Br)cc2)CC1c1ccc2c(c1)OCO2 (configuration not stated)	.	/	.	.	.	.	/	/
COC(=O)[C@]12C[C@H](CC(=O)NCCC(C)C)C(=O)N(Cc3ccccc3)C1=C[C@H](C(C)C)O[C@@H]2C1CC1	/	.	/	/	/	/	/	/
CCSc1nnc(NC(=O)CCc2ccccc2)s1	40	.	.	.	.	.	.	.
COc1ccc(C(=O)Nc2nc3ccccc3[nH]2)cc1OC	.	.	.	.	.	.	/	/
O=C(O)CSc1nc2ccccc2nc1Cc1ccccc1F	54	.	.	.	.	.	34	36
Nc1c(C(=O)NCCc2ccccc2)sc2nc(N3CCOCC3)c3c(c12)CCCC3	27	.	.	.	.	.	.	.
Cc1ccc(C(=O)C2=C(O)C(=O)N(Cc3cccnc3)C2c2cccc(Oc3ccccc3)c2)o1 (configuration not stated)	52	.	.	.	/	.	45	41
